Compound activity: PubChem, several laboratories
Efflux pump mplx: inhibitors of Candida antifungal efflux pumps expressed in yeast. S. cerevisiae Candida pump triplex, Nile Red efflux. inhibition, % at 10 µM. 0.44% of 330,000 active;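 active = plate passing quality check with inhibition over a set limit, or well fluorescence over plate mean plus 4 SD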;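 note: Nile Red retained in pooled yeast measured as flow cytometry median fluorescence; higher means more Nile Red kept so more efflux inhibition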
Neddyl block: blocks human cullin neddylation. TR-FRET cullin neddylation, biochemical. 0.58% of 360,000 active. P61081+Q13564. inhibition, % at 25 µM; in the data active = inhibition above about 36%
Target sequence (P61081 whole entry, looked up): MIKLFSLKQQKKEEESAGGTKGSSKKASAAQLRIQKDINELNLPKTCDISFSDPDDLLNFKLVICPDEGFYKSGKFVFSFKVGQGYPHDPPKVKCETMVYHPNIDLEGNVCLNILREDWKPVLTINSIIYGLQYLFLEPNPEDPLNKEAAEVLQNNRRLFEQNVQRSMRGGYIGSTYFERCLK
Target sequence (Q13564 whole entry, looked up): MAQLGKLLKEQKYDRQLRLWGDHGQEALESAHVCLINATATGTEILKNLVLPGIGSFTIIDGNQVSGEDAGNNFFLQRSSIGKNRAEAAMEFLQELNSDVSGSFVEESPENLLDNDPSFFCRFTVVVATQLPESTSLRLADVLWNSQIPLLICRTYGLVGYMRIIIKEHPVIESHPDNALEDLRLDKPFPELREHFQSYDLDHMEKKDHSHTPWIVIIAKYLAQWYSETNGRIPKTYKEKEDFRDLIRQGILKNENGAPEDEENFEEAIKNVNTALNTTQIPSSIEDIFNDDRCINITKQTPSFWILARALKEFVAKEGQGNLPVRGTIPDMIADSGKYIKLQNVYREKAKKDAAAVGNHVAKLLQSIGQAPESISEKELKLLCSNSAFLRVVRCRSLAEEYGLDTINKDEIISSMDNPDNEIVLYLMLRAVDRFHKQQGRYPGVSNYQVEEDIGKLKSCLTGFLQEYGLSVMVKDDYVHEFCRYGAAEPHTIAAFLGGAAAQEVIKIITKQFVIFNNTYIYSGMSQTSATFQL
DSG3 Ab inh: blocks pemphigus antibody binding to human desmoglein-3 | P32926 | DSG3-coupled beads, scFv-anti-DSG3-GFP binding, flow cytometry; active compounds read low | AID 588358 | binding (percent of control), % at 10 µM | 0.48% of 310,000 active;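 active = binding more than 3 SD below its plate's average and above zero; inconclusive = below that plate limit but binding exactly zero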;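 note: hits lower antibody fragment binding to DSG3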
Arrestin-AP2 inh: human beta-arrestin and AP2 interaction inhibition. FITC-arrestin peptide / GST-AP2 beads, flow cytometry; AP2 beta2 appendage carries R879A mutation. inhibition, % at 10 µM. 0.31% of 340,000 active. AID 504490;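 active = inhibition above a set limit, near 3 SD of compounds lacking own fluorescence, cut at about 54% in these data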
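Material – GST-tagged AP2 beta2-adaptin appendage (R879A) on 4 µm glutathione beads · Probe or stimulus – fluorescein-tagged arrestin peptide at 50 nM final · Timing – 12 min plus 1 h, RT · Detection – bead flow cytometry, FITC channel · Read-out basis – inhibition as reduced fluorescein signal on beads, percent · Medium – PBS plus Tween 20 (0.05%) and BSA (0.1%)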
Neddyl conf: cullin neddylation inhibition, confirmation. shares compounds with Neddyl block. calls only at 25 µM. 13% of 1,800 active. TR-FRET cullin neddylation biochemical assay; in the data active = inhibition above about 40%;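 note: neddylation substrate is the cullin 1 ring ligase complex with SKP2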
Numbers stand for hits; n = inactive; u = inconclusive; x = no result given; + = active, no number. Rows were chosen to be rich in hits. Some 1.7% of all compounds tested hit in one or more screens of this group.

SMILES	Efflux pump mplx	Neddyl block	DSG3 Ab inh	Arrestin-AP2 inh	Neddyl conf
CCN1CCN(C(c2cccs2)C(C)NC(=O)c2ccccc2F)CC1 (centres undefined)	n	n	n	n	x
COc1ccc(/C=N/NC(=O)c2ccc(O)cc2O)cc1CSc1ccccn1	n	43.3	n	n	n
CCOc1ccc2[nH]c(=O)c(CN(Cc3ccco3)C(CC)c3nnnn3Cc3ccccc3)cc2c1 (centres undefined)	n	41	n	n	n
Cc1csc(=O)n1CC(=O)OCC(=O)Nc1cc(S(=O)(=O)N2CCOCC2)ccc1Cl	n	n	n	n	x
Cc1cc(=O)oc2cc(OCC(O)Cn3ccnc3)ccc12 (centres undefined)	n	40	n	n	n
CCOC(=O)c1c(N)nn(C(=O)C(C)(C)C)c1-c1ccccc1	n	n	92	n	x
Nc1c(C(=O)Nc2ccc(F)cc2)nnn1-c1cccc(C(F)(F)F)c1	n	n	n	n	x
O=c1[nH]cnc2nc(-c3ccccc3)c(-c3ccccc3)nc12	n	63	n	n	x
Cc1ccc(NC(=O)CSc2nnc(-c3ccncc3)n2C)cc1S(=O)(=O)N1CCOCC1	n	n	n	n	x
CC(=O)Oc1ccc2nc(/C=C/c3ccccc3)oc(=O)c2c1	n	44.7	n	n	n
Cc1ccc(C(=O)N/C(=C\c2cccs2)c2nc3ccccc3[nH]2)cc1	n	45	n	n	x
Cc1ccsc1/C=N/NC(=O)c1nnn(-c2nonc2N)c1CSc1ccccc1	n	n	n	n	x
Cn1c(SCc2ccc(F)cc2)nnc1-c1cnccn1	n	n	76	n	x
CN(C)C(=O)CCC(=O)N1CCCC(C(=O)c2ccc3c4c(cccc24)CC3)C1 (centres undefined)	n	41	n	n	n
Cc1ccc(N(CCC(=O)Nc2nnc(C3CC3)s2)S(=O)(=O)c2ccccc2)cc1	10	x	x	x	x
CCOCCn1c2ccccc2c2nc3ccccc3nc21	n	41	n	n	n
S=c1[nH]c2nc(Cl)c(Cl)nc2[nH]1	x	41.0	n	x	+
O=C(CSC1=N/C(=C/c2ccc(Cl)c(Cl)c2)C(=O)N1c1ccccc1F)NC1CC1	n	x	n	n	x
CC1(C)C(O)=C(c2nc3ccccc3[nH]2)C(=N)N1c1ccccc1	n	41.0	n	n	x
Cc1cc(=O)oc2cc(OCC(=O)N3CCCC3)ccc12	n	48	n	n	n
Cc1c(CCC(=O)NCCCn2ccnc2)c(=O)oc2cc3occ(C(C)(C)C)c3cc12	n	41.3	n	n	x
CC(C)C(=O)Nc1cccc(C(=O)Nc2nccs2)c1	n	n	n	n	x
CC1Cc2ccccc2N1C(=O)c1cc2c(=O)n3ccccc3nc2n1C (centres undefined)	n	48	x	n	+
O=C(NCCO)c1ccc2c3n(nc2c1)-c1ccccc1CO3	n	34.8	n	n	n
CCC(C)C1/C=C\CC(NC(=O)OCC2c3ccccc3-c3ccccc32)CC(=O)N1Cc1ccccc1 (centres undefined)	n	n	n	n	x
SMILES	Efflux pump mplx	Neddyl block	DSG3 Ab inh	Arrestin-AP2 inh	Neddyl conf
O=S(=O)(Nc1nc2ccccc2nc1NCC1CCCO1)c1ccccc1 (centres undefined)	n	38.8	n	n	n
O=C1OCCN1C(=O)[C@H]1[C@H](c2ccc(Cl)cc2)C(c2cccc(Cl)c2)=NN1c1ccccc1	x	x	n	n	x
COC(=O)c1ccc(Cn2nnc3c(=O)[nH]c(C4CCN(S(=O)(=O)c5ccc(F)cc5)CC4)nc32)cc1	n	n	x	n	x
CCOC(=O)c1c(N)nn(C(=O)c2ccccc2F)c1-c1ccc(OC)cc1	n	n	x	n	x
COc1cc(CCC(=O)NNC(=O)c2ccc(C)cc2)cc(OC)c1OC	n	n	n	n	x
O=C(N=Nc1c(O)[nH]c2ccccc12)c1ccc2c(c1)OCO2	n	n	n	n	x
CSCC[C@H](NC(=O)N1CCn2c1nc1ccccc12)C(=O)NCc1ccco1	n	n	n	n	x
CSc1ccc(/C=N/NC(=O)c2ccc(-n3cnnn3)cc2)cc1	n	48.8	n	n	n
Cc1cccc(C)c1OCCNC(=O)c1ccc2ccccc2n1	n	n	-7.3	n	x
CC(C)n1c(CSCc2ccc(Cl)cc2Cl)n[nH]c1=S	n	n	n	n	x
Cc1ccc(-n2c(N)c(C#N)c(-c3ccccc3)c(C#N)c2=O)cc1	n	n	n	n	x
COc1ccc(Nc2cc3n(c(=O)n2)CCc2cc(OC)c(OC)cc2-3)cc1	n	47	n	n	x
NC1=Nc2cccc3cccc1c23	n	49	n	n	n
Cc1ccc(-c2nc3sc(C#N)c(N)n3c(=O)c2C#N)cc1	n	n	68	n	x
COc1cc2c(cc1OC)C(COc1ccc(C(C)C)cc1)NCC2 (centres undefined)	n	41.6	n	n	n
Cc1ccc(NC(=S)N(CCN(C)C)Cc2cccs2)c(C)c1	n	n	n	n	x
NNc1nc2c(Cl)ccc(Cl)c2s1	n	n	n	n	x
On1c(-c2ccccc2)nc2ncccc21	n	n	73	n	x
Cc1ccc(-c2ccc3nnc(SCC(N)=O)n3n2)cc1	n	x	n	n	x
COc1ccc(/C=N/NC(=O)c2sccc2C)c2ccccc12	n	39	x	n	n
COc1ccc(-c2cc(C(=O)Nc3cc(C)n(Cc4ccc(Cl)cc4)n3)no2)cc1OC	n	47	n	n	x
Cc1nnn(-c2nonc2N)c1C(=O)N/N=C/c1cccc2ccccc12	n	43.4	n	n	n
CSc1cccc(NC(=O)Cn2cnc(S(=O)(=O)N3CCCC3)c2)c1	n	n	x	n	x
Cc1ncccc1C(=O)N1CCCC(C(=O)c2ccc3c4c(cccc24)CC3)C1 (centres undefined)	n	n	n	n	x
CC1CCCCC1NC(=O)c1c(O)nc2ccccn2c1=O (centres undefined)	n	40.2	n	n	n
SMILES	Efflux pump mplx	Neddyl block	DSG3 Ab inh	Arrestin-AP2 inh	Neddyl conf
C(=N\NC1=Nc2cccc3cccc1c23)/c1ccccc1	n	n	n	n	x
CCOc1ccc2[nH]c(=O)c(CN(Cc3cccs3)C(CC)c3nnnn3C(C)(C)CC)cc2c1 (centres undefined)	x	45	x	n	n
COc1ccc(NC(=O)NC2CCCCCCC2)c(OC)c1	n	n	n	n	x
O=C(N/N=C/c1ccc(N2CCOCC2)s1)c1ccccc1Br	n	n	n	n	x
NC(=S)NN=Cc1nccc2c(C(F)(F)F)cccc12	x	n	n	x	x
OC(CNCCC1C=Nc2ccccc21)Cn1c2ccc(Cl)cc2c2cc(Cl)ccc21 (centres undefined)	n	n	n	n	x
C/C(=N\Nc1nc2ccccc2[nH]1)c1ccc(N2CCOCC2)cc1	n	n	n	n	x
O=C(COc1cc(Cl)ccc1Cl)Nc1nnc(C2CC2)s1	n	n	n	n	x
N#CC1=C(N)Oc2c(ccc3cccnc23)C1c1cccnc1 (centres undefined)	n	48	x	n	n
CCc1c(C)sc(NC(=O)c2cc(-c3ccc(OC)c(OC)c3)on2)c1C#N	n	n	n	n	x
Cc1nc(NC(=O)/C=C/c2ccccc2)sc1C(=O)Nc1ccc(Cl)cc1	n	x	n	n	x
O=C(NC1CCCCC1)C(c1ccc(O)cc1)N(CC1CCCO1)C(=O)C1COc2ccccc2O1 (centres undefined)	n	n	78	n	x
CCn1c(=S)sc2c(=O)n(-c3ccccc3)c(SC)nc21	n	n	n	n	x
